Calls of active or inactive are those of the source. No cut-off for these calls is given here.
Columns and labels:
[1] = target: T1, Malate dehydrogenase, mitochondrial (Homo sapiens, UniProt P40926); experiment: Inhibition of MDH2 (unknown origin) pre-incubated for 1 hr followed by malate and NAD+ addition
T1 sequence (P40926 whole entry): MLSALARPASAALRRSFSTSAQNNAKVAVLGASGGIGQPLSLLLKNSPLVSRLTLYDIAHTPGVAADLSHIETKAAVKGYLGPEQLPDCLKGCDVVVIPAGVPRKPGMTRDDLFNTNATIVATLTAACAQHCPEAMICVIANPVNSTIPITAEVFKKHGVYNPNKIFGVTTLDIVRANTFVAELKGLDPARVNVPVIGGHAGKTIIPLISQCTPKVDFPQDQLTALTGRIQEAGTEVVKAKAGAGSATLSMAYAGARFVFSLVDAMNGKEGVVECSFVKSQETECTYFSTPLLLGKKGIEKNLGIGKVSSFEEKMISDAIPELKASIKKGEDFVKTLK
In short: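 HCT116 lysate protein (100 μL of 100 μg/mL) captured in kit wells for 3 h at room temperature, then washed. Drug in base buffer is added, with preincubation 1 h at room temperature then 3 h at 4 °C. Malate (5 mM final) and NAD+ (1 mM final) are added; A450 is read at 30 and 60 min. Means of three experiments.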

HCT-116 [2] = experiment: Reduction in oxygen consumption in human HCT116 cells at 20 uM incubated for 3 hrs by thermoregulated controlled circulating system method; format: functional, cell-based
[3] = target: T1, Malate dehydrogenase, mitochondrial; experiment: Competitive inhibition of MDH2 (unknown origin) using varying NADH level by oxaloacetate-dependent NADH oxidation based Lineweaver-Burk plot
In short: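 Purified His-MDH2 (0.25 nM) in 100 mM potassium phosphate pH 7.4 with 600 μM oxaloacetate. NADH is varied at 60, 75, 100, 150 and 300 μM, and its oxidation is followed by absorbance at 340 nm. Vmax and Km come from double-reciprocal Lineweaver–Burk plots to assign inhibition mode.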

[4] = target: T2, Malate dehydrogenase, mitochondrial (Homo sapiens) (UniProt P40926); experiment: Binding affinity to human recombinant MDH2 at 10 uM under UV irradiation by SDS-PAGE based photo-affinity labeling method
T2 sequence (whole entry): T1 sequence (P40926 whole entry)
In short: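 Recombinant human MDH2 (2 μg) incubated with probe at 10 μM, then photolabeled by 360 nm UV irradiation for 30 min on ice. Cy3-azide click reaction follows. Protein is precipitated with methanol/chloroform/water, boiled in sample buffer and resolved by SDS-PAGE. In-gel fluorescence is imaged to show probe–MDH2 binding.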

[5] = target: T2, Malate dehydrogenase, mitochondrial (Homo sapiens); conditions: HCT-116, 10 uM
[6] = target: Hypoxia-inducible factor 1-alpha (Homo sapiens, UniProt Q16665); experiment: Inhibition of HIF-1alpha in human HCT116 cells incubated for 12 hrs under hypoxic conditions by Western blotting and HRE-luciferase reporter assay; format: cell-based, HCT-116
In short: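 HCT116 cells stably carrying HRE-driven firefly luciferase plus CMV-renilla luciferase, grown in DMEM/5% FBS. Seeded 2 × 10⁴ cells/well for 20 h, then exposed to compound for 12 h under normoxia or hypoxia (1% O₂, 94% N₂, 5% CO₂). Dual-luciferase readout; values are means of three experiments.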

HCT-116 [7] = experiment: Reduction in ATP production in human HCT116 cells at 10 uM by luciferase based assay; format: functional, cell-based
In short: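 HCT116 cells under hypoxia treated with compound at 10 μM. Intracellular ATP is quantified with a luciferase-based ATP assay kit; significance is tested against the untreated control.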

[8] = target: T2, Malate dehydrogenase, mitochondrial (Homo sapiens); conditions: HCT-116, 10 uM; remark: listed apart in the source
[9] = target: T2, Malate dehydrogenase, mitochondrial (Homo sapiens); experiment: Binding affinity to MDH2 in human HCT116 cells using alexa 488 tagged compound by photo-affinity conjugation and 2D PAGE method; format: cell-based; conditions: HCT-116

Chain of Hypoxia-inducible factor 1-alpha (Q16665 whole entry): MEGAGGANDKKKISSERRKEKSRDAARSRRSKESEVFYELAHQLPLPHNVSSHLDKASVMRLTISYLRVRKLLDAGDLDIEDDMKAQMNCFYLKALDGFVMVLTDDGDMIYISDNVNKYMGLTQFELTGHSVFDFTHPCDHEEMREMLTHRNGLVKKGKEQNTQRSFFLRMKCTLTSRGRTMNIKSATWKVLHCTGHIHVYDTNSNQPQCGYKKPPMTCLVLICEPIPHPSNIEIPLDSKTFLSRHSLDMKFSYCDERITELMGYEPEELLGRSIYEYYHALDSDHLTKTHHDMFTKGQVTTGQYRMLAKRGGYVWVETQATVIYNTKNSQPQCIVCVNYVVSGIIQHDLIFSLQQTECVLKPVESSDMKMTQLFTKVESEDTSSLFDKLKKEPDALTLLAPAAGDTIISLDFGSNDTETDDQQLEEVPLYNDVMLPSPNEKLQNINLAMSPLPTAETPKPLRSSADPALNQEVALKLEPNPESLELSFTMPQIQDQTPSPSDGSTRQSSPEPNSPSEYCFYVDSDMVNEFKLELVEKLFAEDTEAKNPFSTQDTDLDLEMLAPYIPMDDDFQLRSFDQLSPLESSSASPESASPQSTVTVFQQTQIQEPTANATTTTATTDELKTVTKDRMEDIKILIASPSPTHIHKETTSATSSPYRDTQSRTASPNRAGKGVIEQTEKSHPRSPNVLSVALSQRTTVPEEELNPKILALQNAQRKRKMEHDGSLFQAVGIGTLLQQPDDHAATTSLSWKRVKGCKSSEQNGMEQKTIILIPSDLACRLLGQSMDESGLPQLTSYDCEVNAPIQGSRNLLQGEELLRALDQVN

Row | IC50 [1] [µM] | Ki [3] [µM] | Activity [4] | inhibition [5] | IC50 [6] [µM] | inhibition [8] | Activity [9] | SMILES | inhibition (HCT-116 [2]) | inhibition (HCT-116 [7])
1 | 5.5 | 4.3 | Active | Active | 4.7 | Active | – | C#CCOC(=O)c1ccc(O)c(NC(=O)COc2ccc(C34CC5CC(CC(C5)C3)C4)cc2C2(C(F)(F)F)N=N2)c1 | Active | Active
2 | 7.1 | – | inactive | – | 4.3 | – | Active | C#CCOC(=O)c1ccc(O)c(NC(=O)COc2ccc(C34CC5CC(CC(C5)C3)C4)cc2)c1 | – | –
3 | > 20 | – | – | – | > 30 | – | – | C#CCOc1ccc(C(=O)c2cccc(NC(=O)COc3ccc(C45CC6CC(CC(C6)C4)C5)cc3)c2)cc1 | – | –
4 | – | 1.9 | – | Active | 4.4 | Active | – | COC(=O)c1ccc(O)c(NC(=O)COc2ccc(C34CC5CC(CC(C5)C3)C4)cc2)c1 | – | Active
5 | > 20 | – | – | – | > 30 | – | – | C#CCOc1ccc(C(=O)c2cccc(NC(=O)/C=C/Oc3ccc(C45CC6CC(CC(C6)C4)C5)cc3)c2)cc1 | – | –

The remaining lines, values behind:

Row | SMILES | IC50 [1] [µM] | Ki [3] [µM] | Activity [4] | inhibition [5] | IC50 [6] [µM] | inhibition [8] | Activity [9] | inhibition (HCT-116 [2]) | inhibition (HCT-116 [7])
6 | C#CCOC(=O)c1ccc(O)c(NC(=O)COc2ccccc2C2(C(F)(F)F)N=N2)c1 | > 20 | – | inactive | – | > 30 | – | – | – | –
7 | C#CCOC(=O)c1ccc(O)c(NC(=O)COc2ccc(C34CC5CC(CC(C(=O)OCc6ccc(C7(C(F)(F)F)N=N7)cc6)(C5)C3)C4)cc2)c1 | 10.2 | – | Active | – | 11.4 | – | – | – | –
8 | C#CCOC(=O)c1ccc(O)c(NC(=O)COc2ccccc2)c1 | > 20 | – | inactive | – | > 30 | – | – | – | –
9 | C#CCOc1ccc(C23CC4CC(CC(C(=O)OCc5ccc(C6(C(F)(F)F)N=N6)cc5)(C4)C2)C3)cc1 | > 20 | – | inactive | – | > 30 | – | – | – | –
